Diaphorase act = diaphorase activation or chemical reduction counter-screen | Diaphorase/resazurin coupled assay, resorufin fluorescence, 16 min; hits give high values; 1 = vehicle wells, 0 = NADH-free wells | activation factor at 20 µM | actives 0.005% (n = 190,000) | AID 1229;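 active = diaphorase activity raised at least twofold by the compound at 20 µM; inactive = activation factor below 2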
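Material: purified diaphorase enzyme from Clostridium kluyveri; Also added: 0.114 mM NADH and 0.1 mM resazurin, final amounts; Doses: single compound dose of 20 µM, 1% DMSO final; Times: 16 min enzyme reaction, ambient temperature; Detection: resorufin fluorescence, excitation 544 nm, emission 590 nm; Measure: increased resorufin signal from activators or reducing compounds.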
PfGluPho inh = PfG6PD (Plasmodium falciparum) enzyme inhibition. PfGluPho enzyme, NADPH resazurin-diaphorase fluorescence. inhibition, % at 20 µM. actives 0.78% (n = 350,000);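 active = inhibition reaching at least a set limit at 20 µM in the primary screen, cut at about 59% in these data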;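 also: 0% = DMSO wells with substrate and 100% = DMSO wells lacking glucose-6-phosphate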
HKDC1 inhibitor = blocks human hexokinase HKDC1 activity. Q2TB90. recombinant HKDC1, G6PDH/diaphorase resazurin coupled fluorescence. inhibition, % at 20 µM. actives 0.16% (n = 340,000);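 active = inhibition above about 35% when tested at 20 µM, limit read from the data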;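 also: plate controls were DMSO wells with enzyme for no effect and DMSO wells lacking enzyme for full effect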
Target sequence (Q2TB90 whole entry, looked up): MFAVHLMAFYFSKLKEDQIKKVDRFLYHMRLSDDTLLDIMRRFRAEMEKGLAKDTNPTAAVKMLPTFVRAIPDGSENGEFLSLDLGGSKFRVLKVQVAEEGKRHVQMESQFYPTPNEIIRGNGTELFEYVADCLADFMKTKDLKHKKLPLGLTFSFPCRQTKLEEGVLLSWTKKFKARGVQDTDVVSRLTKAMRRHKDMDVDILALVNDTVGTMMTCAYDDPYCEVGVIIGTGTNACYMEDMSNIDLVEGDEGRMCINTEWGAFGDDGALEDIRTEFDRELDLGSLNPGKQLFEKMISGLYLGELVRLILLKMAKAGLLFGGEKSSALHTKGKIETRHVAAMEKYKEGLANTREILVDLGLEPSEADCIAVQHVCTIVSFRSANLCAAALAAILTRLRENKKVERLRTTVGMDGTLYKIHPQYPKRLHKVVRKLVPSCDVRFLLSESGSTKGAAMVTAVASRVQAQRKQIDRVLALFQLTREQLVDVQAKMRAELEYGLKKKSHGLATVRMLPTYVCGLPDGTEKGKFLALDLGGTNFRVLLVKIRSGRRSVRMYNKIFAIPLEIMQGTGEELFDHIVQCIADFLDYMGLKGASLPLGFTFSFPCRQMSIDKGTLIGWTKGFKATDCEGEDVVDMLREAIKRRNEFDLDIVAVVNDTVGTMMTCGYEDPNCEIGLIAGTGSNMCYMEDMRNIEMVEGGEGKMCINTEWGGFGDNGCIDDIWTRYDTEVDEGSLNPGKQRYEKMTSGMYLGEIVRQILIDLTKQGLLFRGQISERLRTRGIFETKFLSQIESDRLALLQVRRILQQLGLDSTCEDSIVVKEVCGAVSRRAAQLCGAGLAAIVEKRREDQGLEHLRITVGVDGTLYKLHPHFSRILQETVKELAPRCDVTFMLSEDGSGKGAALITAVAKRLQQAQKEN
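test system = in-house recombinant HK5 (HKDC1) enzyme | amount = HKDC1 at 5 µg/mL | control set = DMSO-enzyme wells negative, buffer-substituted wells positive | compound = one dose of 20 µM, 1% DMSO | schedule = reaction time 90 min, room temperature, protected from light | technique = resorufin fluorescence at 613 nm | reagent = glucose with 1 mM ATP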
Diaph inh CS = diaphorase inhibition or chemical oxidation counter-screen; inhibition, % at 20 µM; actives 0.69% (n = 190,000); AID 1217; diaphorase resazurin-to-resorufin fluorescence, NADH, 16 min; bacterial (C. kluyveri) enzyme, not human;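 active = primary screen inhibition at 20 µM above a set limit, cut at about 50% in these data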;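 also: plate controls were DMSO with full reaction for no effect and wells lacking NADH for full effect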
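Assay system: diaphorase enzyme from Clostridium kluyveri; Input: enzyme working solution with 0.14 U/mL diaphorase; Timing: 16 min at room temperature; Technique: resorufin fluorescence, excitation 544 nm, emission 590 nm; Benchmarks: positive control minus NADH, DMSO neutral control.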
G6PDH counter-1 = L. mesenteroides G6PDH inhibition counter-screen; Purified L. mesenteroides G6PDH, diaphorase/resazurin coupled fluorescence, 45 min; inhibition, % at 5 µM; actives 0.12% (n = 200,000); in the data active = inhibition above about 50%
TbHK1 inh = blocks Trypanosoma brucei hexokinase 1 activity; actives 0.11% (n = 220,000); recombinant TbHK1, G6PDH-coupled NADH A340; inhibition, % at 10 µM;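 active = inhibition of 50% or more in the single-dose primary screen; inactive = inhibition below 50%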
G6PDH counter-2 = inhibits Leuconostoc G6PDH, counter-screen for TbHK1 inhibitors; shares compounds with TbHK1 inh; purified G6PDH, NADH absorbance, 1 h; inhibition, % at 10 µM; actives 7% (n = 210); AID 2516;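 active = at least 50% inhibition in the glucose-6-phosphate dehydrogenase coupled counterscreen; inconclusive = no clear call, values can overlap the other calls; inactive = inhibition below 50%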
TbHK1 rescreen = confirmation of Trypanosoma brucei hexokinase 1 inhibitors; shares compounds with TbHK1 inh; recombinant TbHK1, G6PDH-coupled NADH A340 absorbance; inhibition, % at 10 µM; actives 10% (n = 210);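 active = inhibition of at least 50% in both of the two screening runs; inconclusive = at least 50% in one run, below 50% in the other; inactive = inhibition below 50% in both runs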;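 also: 0% and 100% set by the maximum and minimum signal control wells on each plate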
HKDC1 act conf2 = confirmation of human HKDC1 activators. shares compounds with HKDC1 inhibitor. AID 504708. inhibition, % at 20 µM. recombinant HKDC1, G6PDH/diaphorase resazurin fluorescence; hits give low values. actives 14% (n = 740);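 active = inhibition at or below a set negative limit, negative inhibition meaning the enzyme was activated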
PfG6PD confirm = PfG6PD inhibition, single-dose confirmed; shares compounds with PfGluPho inh; recombinant PfGluPho, NADPH-diaphorase-resazurin fluorescence; inhibition, % at 20 µM; actives 34% (n = 2,400); AID 504753;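 active = inhibition of at least 50% at 20 µM in any single replicate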;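 also: 0% = DMSO with substrate and 100% = DMSO lacking glucose-6-phosphate substrate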
Diaph ctr 10uM = inhibits diaphorase or oxidizes, flagging false PfG6PD hits | shares compounds with PfGluPho inh | diaphorase-coupled resazurin reduction, fluorescence, NADPH 10 uM | inhibition, % at 20 µM | actives 39% (n = 820) | AID 504862;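 active = average inhibition reaching 50% or more with the compound at 20 µM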;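 also: resorufin red fluorescence formed as diaphorase reduces resazurin using NADPH; 0% = DMSO with enzyme and 100% = DMSO without enzyme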
Diaph ctr 30uM = inhibits diaphorase or oxidizes, flagging false PfG6PD hits; shares compounds with PfGluPho inh; Diaphorase/resazurin coupled assay, resorufin fluorescence, 30 uM NADPH; inhibition, % at 20 µM; actives 29% (n = 820);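 active = inhibition averaging 50% or more, tested at 20 µM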;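 also: 0% = DMSO with enzyme and 100% = DMSO wells lacking diaphorase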
Numbers without * were called inactive; ? = inconclusive; . = no result shown; ! = a repeat was not active. A selection: hits, their analogues and other compounds. The true share with any hit is near 1.3%.

SMILES	Diaphorase act	PfGluPho inh	HKDC1 inhibitor	Diaph inh CS	G6PDH counter-1	TbHK1 inh	G6PDH counter-2	TbHK1 rescreen	others
CC(=O)c1ccc(NC(=O)C2CC(c3ccc(F)cc3)=NO2)cc1 (stereo not given)	1	-2.4	-8.3	-1.4	3.0	51.9*	2.2	7.6
O=C(N/N=C/c1ccc(O)cc1O)/C(=C/c1ccccc1)CCO	0.8	-27.0	-40.1	18.7	-11.9	-36.2	.	.	HKDC1 act conf2=-18.8
CC(=O)NC1C(=O)N(CCc2ccccc2)c2ccc(Br)cc21 (stereo not given)	0.9	-2.1	-2.6	14.1	5.4	-7.0	.	.
COc1ccc(/C=N/NC(=O)C(=O)/C=C2\NC3(CCCC3)Cc3ccccc32)cc1	0.6	10.5	-2.6	36.3	-29.4	-6.5	.	.
O=C1NN(c2ccccc2)C(=O)/C1=C/c1ccc(Sc2ccc(Cl)cc2)o1	.	3.7	41.8*	.	.	7.2	.	.	HKDC1 act conf2=10.3
Cn1nc(-c2ccccn2)nc2c(=O)n(C)c(=O)nc1-2	.	112.5*	29.1	.	.	70.1*	?	40.9	PfG6PD confirm=89.0*;Diaph ctr 10uM=97.5*;Diaph ctr 30uM=102.8*
Cc1ccc(C)c(Nc2nc3ccccc3n3cnnc23)c1	.	17.3	2.5	.	.	.	.	.
O=c1c2ccccc2sn1-c1nccs1	0.5	112.4*	-0.2	51.3*	1.7	71.8*	-12.4	74.0*	PfG6PD confirm=114.6*;Diaph ctr 10uM=-25.4;Diaph ctr 30uM=-24.3
N#Cc1ccccc1Sc1ccccc1N	0.8	2.3	4.6	15.4	3.7	-4.1	.	.
CC(=O)/C=C(/C)NC(Cc1c[nH]c2ccccc12)C(=O)O (stereo not given)	0.9	-6.4	0.6	12.1	2.6	50.9*!	-16.7	-3.1
CN(C)c1ccc(C=c2c3ccccc3n3c2cc(-c2ccccc2)[n+]3C)cc1	.	49.1	37.0*	.	.	.	.	.	HKDC1 act conf2=23.2
COc1ccc2ccccc2c1C1NC(=O)NC(C)=C1[N+](=O)[O-] (stereo not given)	.	2.5	10.7	.	.	.	.	.
CCN(C(=O)COC(=O)C1CCN(S(=O)(=O)c2ccc3c(c2)OCCO3)CC1)C1CCCCC1	.	11.4	-0.4	.	.	.	.	.
CCOc1ccc2c(c1)C(NC(C)=O)C(=O)N2CCN1CCOCC1 (stereo not given)	.	17.4	82.3*	.	.	.	.	.	HKDC1 act conf2=60.9
CCN(CCCNC(=O)CC(C(=O)N1CCc2ccccc21)n1ccnc1)c1ccccc1 (stereo not given)	0.8	8.3	-11.0	16.7	11.0	55.5*	-27.8	-7.4
CCOC(=O)c1c(C)[nH]c(C)c1C(=O)COC(=O)Cc1n[nH]c(=O)c2ccccc12	.	0.0	4.8	.	.	.	.	.
CCC(=O)NC(c1cccs1)c1cc([N+](=O)[O-])c2cccnc2c1O (stereo not given)	0.7	34.5	8.6	31.0	37.9	52.1*	-23.4	6.3
Clc1ccccc1C1Nc2cccc3cccc(c23)N1	.	20.8	11.1	.	.	.	.	.
O=C(O)CSc1cc(NS(=O)(=O)c2cccc([N+](=O)[O-])c2)c2ccccc2c1O	.	106.4*	59.5*	.	.	62.6*	74.2*	62.3*	HKDC1 act conf2=47.9;PfG6PD confirm=89.0*;Diaph ctr 10uM=51.3*;Diaph ctr 30uM=40.8
Oc1ccc2ccccc2c1/C=N/c1nccs1	0.7	20.7	37.2*	31.0	49.0	4.9	.	.	HKDC1 act conf2=29.1
COc1ccc(OC)c(S(=O)(=O)N2CCC(C(=O)NC3CC3)CC2)c1	.	-3.5	-2.7	.	.	.	.	.
O=C(O)C1CCCCC1C(=O)NCCCN1CCOCC1 (stereo not given)	1	-3.8	-4.4	3.3	8.9	51.0*	-7.1	-3.1
CC1(C)OC(=O)C(=CNc2ncccn2)C(=O)O1	0.8	0.9	-5.3	20.5	3.4	52.3*	-27.0	-25.2
COc1cc(/C=C2\SC(=S)N(c3cccnc3)C2=O)ccc1O	.	-9.2	38.2*	.	.	-23.8	.	.	HKDC1 act conf2=0.7
CN1CCN(C(=O)c2ccccc2NS(=O)(=O)c2ccc(F)cc2)CC1	.	0.8	-2.0	.	.	.	.	.
SMILES	Diaphorase act	PfGluPho inh	HKDC1 inhibitor	Diaph inh CS	G6PDH counter-1	TbHK1 inh	G6PDH counter-2	TbHK1 rescreen	others
CCN(CC)C(=O)c1ccc(C(=O)c2c(C)cc(C)cc2C)cc1	0.9	-11.1	39.3*	10.9	19.0	5.5	.	.	HKDC1 act conf2=-40.1*
O=[N+]([O-])c1cc(/C=N\Nc2nccs2)ccc1O	0.1	.	.	89.8*	3.5	50.2*	-64.6	56.2*
O=c1c2ccccc2sn1-c1ccccc1	0.9	111.7*	-3.3	9.4	-2.4	80.5*	-16.5	83.9*	PfG6PD confirm=113.8*;Diaph ctr 10uM=-4.3;Diaph ctr 30uM=-15.9
CCC(C)(C)C1CCc2[nH]nc(C(=O)NCCNC(=O)OC(C)(C)C)c2C1 (stereo not given)	.	17.3	-1.6	.	.	.	.	.
O=C1C(=Cc2ccc(Br)o2)C(=O)c2ccccc21	0.4	-4.2	35.5*	64.0*	-15.9	11.4	.	.	HKDC1 act conf2=35.6
Cc1cc(NC(=O)CN2CCN(S(=O)(=O)c3ccc(Cl)cc3)CC2)no1	0.9	3.4	5.8	9.3	-0.9	-8.7	.	.
Cc1nn(C(=O)c2ccco2)c(C)c1Sc1ccc(Cl)cc1	0.9	-3.5	-2.4	13.5	16.8	5.4	.	.
O=C(O)c1cccc(S(=O)(=O)Nc2ccc([N+](=O)[O-])cc2O)c1	.	-25.2	0.3	.	.	0.0	.	.
Cc1ccc(NC(=O)c2cccc3c2C(=O)N(C2CCCCC2)C3)c(Cl)c1	.	20.4	3.3	.	.	.	.	.
Cc1ccc(N2CCN(S(=O)(=O)c3ccc(C)cc3)CC2)cc1	.	-7.1	-2.9	.	.	.	.	.
Nc1ccc(Nc2ccncc2)cc1	.	-0.5	.	.	.	.	.	.
Nc1nonc1-c1nc2ccccc2n1CC(=O)N/N=C\c1ccc(-c2ccc(Cl)cc2)o1	1	0.1	1.0	-4.5	0.6	52.2*	108.5*	13.5

Compound activity as filed in PubChem.
